The record followed here is ChEMBL document CHEMBL1143420, “Distribution of suramin, an antitrypanosomal drug, across the blood-brain and blood-cerebrospinal fluid interfaces in wild-type and P-glycoprotein transporter-deficient mice” (Antimicrob Agents Chemother, 2007).

The species entered for one series is Mus musculus. Description: Drug uptake in BALB/c mouse assessed as tritiated drug level at 5 ml/min perfusion after 10 min relative to [14C]sucrose. Type of series: ADME, organism-based. To be noted: in vivo, other.
The nature of series [1]: Biodistribution in wild type FVB Mdr1a/Mdr1b positive mouse brain 4th ventricle choroid plexus assessed as tritiated drug level at 150 uM perfusion after 30 mins by capillary depletion assay. Type of series: ADME, organism-based. To be noted: in vivo, other, 0.5 h. The gist of the method: (§1)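 The method compared multiple-time CNS uptake in Mdr1a/Mdr1b+/+ and –/– FVB male mice (about 25 g; genotype confirmed by PCR). […] Regional dpm/g was expressed relative to plasma (RTissue%). 3-4 mice per point. Genotypes were compared by Student's t test.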

The nature of series [2]: Biodistribution in perfused BALB/c mouse choroid plexus assessed as tritiated drug level after 2.5 mins in presence of phenylarsine oxide relative to control. Type of series: ADME, organism-based. To be noted: in vivo. The gist of the method: (§2)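 Mice were perfused with artificial plasma for 4 min, then decapitated. The IVth ventricle choroid plexus was excised and preincubated 10 min in artificial CSF at 37°C. […] BALB/c tissue also received 150 µM phenylarsine oxide in 0.05% DMSO, or 0.05% DMSO alone.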

The subject of series [3] is Thalamus. Description: Biodistribution in BALB/c mouse thalamus assessed as tritiated drug level at 150 uM perfusion after 10 mins by capillary depletion assay in presence of phenylarsine ocide. In kind it is ADME, organism-based. The settings on record: in vivo, other. The gist of the method: (§3)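 BALB/c mice were perfused in situ via the heart at 5 ml/min. A 10-min preperfusion used either 150 µM phenylarsine oxide in 0.05% DMSO (final) or a 0.05% DMSO control. […] Brain regions were sampled and counted by liquid scintillation. Results are RTissue% as mean ± SEM.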

Series [4] can be described thus: Biodistribution in wild type FVB Mdr1a/Mdr1b positive mouse caudate putamen assessed as tritiated drug level at 150 uM perfusion after 30 mins by capillary depletion assay. The settings on record: in vivo, other, 0.5 h. Type of series: ADME, organism-based. The gist of the method: as §1
A short description of series [5]: Biodistribution in perfused FVB Mdr1a/Mdr1b deficient mouse choroid plexus assessed as tritiated drug level after 2.5 mins relative to control. In kind it is ADME, organism-based. The settings on record: in vivo. The gist of the method:
as §2

For series [6], the system named is Hypothalamus. Description: Biodistribution in wild type FVB Mdr1a/Mdr1b positive mouse hypothalamus assessed as tritiated drug level at 150 uM perfusion after 30 mins by capillary depletion assay. Type of series: ADME, organism-based. To be noted: in vivo, other, 0.5 h. The gist of the method: as §1
A short description of series [7]: Biodistribution in perfused wild type FVB Mdr1a/Mdr1b positive mouse choroid plexus assessed as tritiated drug level after 2.5 mins relative to control. In kind it is ADME, organism-based. To be noted: in vivo. The gist of the method:
as §2

The nature of series [8]: Biodistribution in FVB Mdr1a/Mdr1b deficient mouse frontal cortex assessed as tritiated drug level at 150 uM perfusion after 30 mins by capillary depletion assay. In kind it is ADME, organism-based. To be noted: in vivo, other, 0.5 h. The gist of the method: as §1
Series [9] concerns Hypothalamus. Kind of series: Biodistribution in FVB Mdr1a/Mdr1b deficient mouse hypothalamus assessed as tritiated drug level at 150 uM perfusion after 30 mins by capillary depletion assay. Type of series: ADME, organism-based. The settings on record: in vivo, other, 0.5 h. The gist of the method: as §1
A short description of series [10]: Biodistribution in wild type FVB Mdr1a/Mdr1b positive mouse pituitary gland assessed as tritiated drug level at 150 uM perfusion after 30 mins by capillary depletion assay. In kind it is ADME, organism-based. The settings on record: in vivo, other, 0.5 h. The gist of the method: as §1
Series [11] in a line: Biodistribution in perfused FVB Mdr1a/Mdr1b deficient mouse choroid plexus assessed as tritiated drug level after 30 mins relative to control. Type of series: ADME, organism-based. To be noted: in vivo, 0.5 h. The gist of the method: as §2
Another series relates to Cerebellum. Kind of series: Biodistribution in FVB Mdr1a/Mdr1b deficient mouse cerebellum assessed as tritiated drug level at 150 uM perfusion after 30 mins by capillary depletion assay. Type of series: ADME, organism-based. The settings on record: in vivo, other, 0.5 h. The gist of the method: as §1
Series [12] is described as follows: Biodistribution in perfused BALB/c mouse choroid plexus assessed as tritiated drug level after 2.5 mins in presence of DMSO relative to control. In kind it is ADME, organism-based. To be noted: in vivo. The gist of the method: as §2
Series [13] concerns Thalamus. Description: Biodistribution in FVB Mdr1a/Mdr1b deficient mouse thalamus assessed as tritiated drug level at 150 uM perfusion after 30 mins by capillary depletion assay. To be noted: in vivo, other, 0.5 h. In kind it is ADME, organism-based. The gist of the method:
as §1

Series [14] in a line: Biodistribution in FVB Mdr1a/Mdr1b deficient mouse caudate putamen assessed as tritiated drug level at 150 uM perfusion after 30 mins by capillary depletion assay. Type of series: ADME, organism-based. To be noted: in vivo, other, 0.5 h. The gist of the method:
as §1

Series [15] is described as follows: Biodistribution in perfused wild type FVB Mdr1a/Mdr1b positive mouse choroid plexus assessed as tritiated drug level after 30 mins relative to control. To be noted: in vivo, 0.5 h. Type of series: ADME, organism-based. The gist of the method:
as §2

The nature of series [16]: Biodistribution in wild type FVB Mdr1a/Mdr1b positive mouse pineal gland assessed as tritiated drug level at 150 uM perfusion after 30 mins by capillary depletion assay. Type of series: ADME, organism-based. The settings on record: in vivo, other, 0.5 h. The gist of the method: as §1
Series [17] can be described thus: Protein binding in mouse plasma assessed as tritiated drug level. To be noted: read-out: PPB (converted). In kind it is ADME, cell-free. The gist of the method:
(§4)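 [3H]suramin (0.14 µCi) was dissolved in 0.7 ml of warmed artificial plasma, mouse plasma, or reconstituted human plasma. Binding was measured by centrifugal ultrafiltration. Mouse plasma came from heparinized cardiac blood of male FVB mice, spun at 5,400 x g for 10 min. Human plasma was lyophilized citrated plasma. Protein retention by the filter was checked by the Lowry method.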

The nature of series [18]: Biodistribution in perfused BALB/c mouse choroid plexus assessed as drug accumulation after 2.5 mins in presence of phenylarsine oxide. Type of series: ADME, organism-based. The settings on record: in vivo. The gist of the method: as §2
Series [19] can be described thus: Biodistribution in BALB/c mouse choroid plexus assessed as tritiated drug level at 150 uM perfusion after 10 mins by capillary depletion assay in presence of DMSO. To be noted: in vivo, other. In kind it is ADME, organism-based. The gist of the method: as §3
The nature of series [20]: Biodistribution in BALB/c mouse pituitary gland assessed as tritiated drug level at 5 ml/min perfusion after 30 min. In kind it is ADME, organism-based. To be noted: in vivo, other, 0.5 h. The gist of the method: (§5)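 BALB/c mice were anesthetized (medetomidine 2 mg/kg, ketamine 150 mg/kg), heparinized, and perfused via the left ventricle at 5 ml/min with oxygenated artificial plasma (Krebs-Henseleit base, 1 g/liter BSA, 37°C). […] Tissue dpm/g was expressed as % of plasma dpm/ml (RTissue%). 3-4 mice per point.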

Series [21] in a line: Protein binding in artificial plasma assessed as tritiated drug level. Type of series: ADME, cell-free. To be noted: read-out: PPB (converted). The gist of the method: as §4
Series [22] in a line: Protein binding in human plasma assessed as tritiated drug level. Type of series: ADME, cell-free. To be noted: read-out: PPB (converted). The gist of the method: as §4
A short description of series [23]: Partition coefficient of the compound. To be noted: octanol/water.
Series [24] in a line: Biodistribution in BALB/c mouse pineal gland assessed as tritiated drug level at 5 ml/min perfusion after 30 min. In kind it is ADME, organism-based. To be noted: in vivo, other, 0.5 h. The gist of the method: as §5
A short description of series [25]: Biodistribution in perfused FVB Mdr1a/Mdr1b deficient mouse choroid plexus assessed as drug accumulation after 30 mins. The settings on record: in vivo, 0.5 h. Type of series: ADME, organism-based. The gist of the method: as §2
Series [26] in a line: Biodistribution in perfused wild type FVB Mdr1a/Mdr1b positive mouse choroid plexus assessed as drug accumulation after 30 mins. In kind it is ADME, organism-based. To be noted: in vivo, 0.5 h. The gist of the method: as §2
Series [27] in a line: Biodistribution in BALB/c mouse 4th ventricle choroid plexus assessed as tritiated drug level at 5 ml/min perfusion after 30 min. In kind it is ADME, organism-based. To be noted: in vivo, other, 0.5 h. The gist of the method:
as §5

Series [28] is described as follows: Biodistribution in wild type FVB Mdr1a/Mdr1b positive mouse choroid plexus assessed as tritiated drug level at 150 uM perfusion after 30 mins by capillary depletion assay. In kind it is ADME, organism-based. The settings on record: in vivo, other, 0.5 h. The gist of the method:
as §1

A short description of series [29]: Biodistribution in FVB Mdr1a/Mdr1b deficient mouse choroid plexus assessed as tritiated drug level at 150 uM perfusion after 30 mins by capillary depletion assay. To be noted: in vivo, other, 0.5 h. Type of series: ADME, organism-based. The gist of the method:
as §1

Series [30] is described as follows: Biodistribution in FVB Mdr1a/Mdr1b deficient mouse pineal gland assessed as tritiated drug level at 150 uM perfusion after 30 mins by capillary depletion assay. In kind it is ADME, organism-based. The settings on record: in vivo, other, 0.5 h. The gist of the method:
as §1

Series [31] in a line: Biodistribution in perfused BALB/c mouse choroid plexus assessed as drug accumulation after 2.5 mins in presence of DMSO. To be noted: in vivo. In kind it is ADME, organism-based. The gist of the method: as §2
A short description of series [32]: Biodistribution in perfused FVB Mdr1a/Mdr1b deficient mouse choroid plexus assessed as drug accumulation after 2.5 mins. In kind it is ADME, organism-based. To be noted: in vivo. The gist of the method: as §2
Series [33] in a line: Biodistribution in FVB Mdr1a/Mdr1b deficient mouse pituitary gland assessed as tritiated drug level at 150 uM perfusion after 30 mins by capillary depletion assay. In kind it is ADME, organism-based. The settings on record: in vivo, other, 0.5 h. The gist of the method: as §1
Series [34] is described as follows: Biodistribution in perfused wild type FVB Mdr1a/Mdr1b positive mouse choroid plexus assessed as drug accumulation after 2.5 mins. To be noted: in vivo. In kind it is ADME, organism-based. The gist of the method:
as §2

Turning to `OC[C@H]1O[C@@](CO)(O[C@H]2O[C@H](CO)[C@@H](O)[C@H](O)[C@H]2O)[C@@H](O)[C@@H]1O` [SUCROSE], the Drug uptake in the series listed under Mus musculus stood at 1.56%; in [1] it was 83.2%; in [2], 1.6%; in series [4], 1.1%; in series [5], 1.8%; with Hypothalamus [6], 2.2%. Besides, the Drug uptake in series [7] amounted to 0.9%; in [8], 2.5%; with Hypothalamus [9], 5.8%; in series [10], 80.4%; in series [11], 2.6%; with Cerebellum it was 2.5%. Also, the Drug uptake in series [12] turned out to be 0.7%; in the series on Thalamus [13], 3.4%; in series [14], 2.5%; in series [15], 2.1%; in series [16] it was 54.4%. Besides, the Activity in the series on Thalamus [3] is listed as 2.2%.

As for `Cc1ccc(C(=O)Nc2ccc(S(=O)(=O)O)c3cc(S(=O)(=O)O)cc(S(=O)(=O)O)c23)cc1NC(=O)c1cccc(NC(=O)Nc2cccc(C(=O)Nc3cc(C(=O)Nc4ccc(S(=O)(=O)O)c5cc(S(=O)(=O)O)cc(S(=O)(=O)O)c45)ccc3C)c2)c1` [SURAMIN], the Drug uptake is reported as 13% in series [2]; 12.5% in [5]; 11.4% in [18]; 9.5% in series [7]; 99.4% in [19]; 39% in series [20]. Further, the Drug uptake is 46% in series [10]; 388% in series [24]; 26.6% in series [25]; 25.3% in series [26]; 163% in series [27]; 29.3% in series [11]. For the same compound, the Drug uptake in series [12] is reported as 7.4%; in [28], 100%; in series [15], 27.2%; in [29], 97%; in series [30] it was 437%; in [31], 6.7%. For the same compound, the Drug uptake in series [32] is 10.9%; in series [16], 263%; in series [33] it was 57%; in series [34], 8.6%. Moreover, the fraction unbound is 0.03 in [17], 0.047 in series [21] and 0.006 in series [22]. Moreover, in [23], the partition coefficient is 0.00023.
